FAS-TE inh = inhibitors of human fatty acid synthase thioesterase domain; 0.67% of 360,000 active; AID 602261; recombinant FAS-TE, OMFH fluorogenic substrate, fluorescence endpoint; P49327; inhibition, % at 15 µM;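 active = compounds whose normalised, plate-corrected inhibition of enzyme fluorescence in the single-dose primary screen is 50% or more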
Arr AP2 block = blocks beta-arrestin peptide binding to AP2 adaptin; AID 504490; FITC-arrestin peptide / GST-AP2 beads, flow cytometry; AP2 beta2 appendage carries R879A mutation; inhibition, % at 10 µM; 0.31% of 340,000 active;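 active = inhibition above a set limit, near 3 SD of compounds lacking own fluorescence, cut at about 54% in these data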
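Test system: GST-tagged AP2 beta2-adaptin appendage (R879A) on 4 µm glutathione beads; also added: fluorescein-tagged arrestin peptide at 50 nM final; timing: 12 min plus 1 h, RT; signal: flow cytometry, FL1 (488/535 nm); read-out: percent drop in bead-associated FITC signal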
H9c2 protect = modulators protecting cardiomyocytes from myocardial damage. H9c2 cardiomyocytes, H2O2 injury protection, ATPLite, 2 h. protection from H2O2 cell death, % at 20 µM. 0.63% of 360,000 active. AID 588492;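 active = compounds giving at least 50% protection of heart cells from peroxide-induced death in the single-dose screen, raw or plate-pattern-corrected value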
hiPSC survival = increases survival of single human iPS cells | survival enhancement, % at 20 µM | AID 602274 | 0.044% of 360,000 active | hiPSC single-cell survival, ATPlite luminescence; 100% = ROCK inhibitor wells, 0% = DMSO; in the data active = survival enhancement above about 18%;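 note: cells exposed to compounds for 16 hours before the ATP read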
SENP1 FRET inh = blocks the human SENP1 SUMO protease catalytic domain. recombinant SENP1 catalytic domain, CyPet-SUMO1-YPet FRET cleavage. 0.21% of 360,000 active. Q9P0U3. inhibition, % at 10 µM;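 active = inhibition at least 30% at 10 µM, raw YFP signal under a set limit, fluorescence ratio 0.5 to 1.5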
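Material: hSENP1 catalytic domain, recombinant; medium: Tris pH 8 with BME, BSA, NP40 and catalase; compound: single concentration of 10 µM compound, 0.5% DMSO final; technique: FRET read of cyan and yellow fluorescence; timing: 50 min enzyme reaction, room temperature, light-protected; reagent: SFCypet-SUMO1-SFYpet substrate at 25 nM; control set: no-enzyme low, enzyme-DMSO high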
GRIN3A LBD mod = NR3A (human) ligand-binding domain modulation; NR3A LBD differential scanning fluorimetry, Tm shift; 0% = protein alone, 100% = glycine-bound protein; Tm shift relative to glycine control, % at 25 µM; 2.5% of 340,000 active; AID 1259313;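 active = melting temperature shift of at least 10% of the positive control shift, at one fixed dose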
Arr-AP2 CP1 = human beta-arrestin and AP2 interaction inhibition, cherry pick; AID 504908; GST-AP2 beads, FITC arrestin peptide binding, flow cytometry; GST-fused beta2-adaptin appendage, R879A mutant; inhibition, % at 10 µM; shares compounds with Arr AP2 block; 2% of 1,300 active;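 active = inhibition above a set limit, roughly 3 SD of non-fluorescent compound noise, cut at about 38% in these data; inactive = inhibition at or below that limit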;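 note: loss of bead fluorescence from 50 nM FITC arrestin peptide bound to appendage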
GST GSH counter = GST-GSH bead binding interference, counter-screen | shares compounds with Arr AP2 block | inhibition, % at 10 µM | 2% of 1,300 active | GST-fluorescein binding to GSH beads, fluorescence;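 active = inhibition above 50%, about 3 SD of the inhibition seen with non-fluorescent compounds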;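 note: fluorescein maleimide labelled GST captured on 4 micron glutathione beads; higher means more loss of bead fluorescence from quenching or blocked binding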
Large screens that a line does not name were inactive (follow-up assays come after a bar, where shown). Most compounds without a hit are left out; they make up all but 4% or so of the library.

CCCCN1CC(COCc2ccccc2)Oc2cccc(Oc3ccccc3)c2S1(=O)=O (centres undefined)	none
Oc1c(C=C2N=c3ccccc3=N2)sc(=S)n1C1CCCC1	Arr AP2 block 110.3 | Arr-AP2 CP1 inactive | GST GSH counter inactive
COc1ccc(NC(=O)CCC(=O)N(Cc2ccc(OC)c(OC)c2)c2nccs2)c(OC)c1	Arr AP2 block 56.2 | Arr-AP2 CP1 inactive | GST GSH counter inactive
Cc1ccc(C(C(=O)NCc2ccc(F)cc2)N(Cc2ccco2)C(=O)c2snc(C(N)=O)c2N)o1 (centres undefined)	none
FC(F)(F)c1ccc(-c2cccc3c2C2CC3CCN2Cc2ccc3c(c2)OCO3)cc1 (centres undefined)	none (no result: Arr AP2 block, GRIN3A LBD mod)
COCCNC(=O)Cn1nc(-c2ccc(Cl)cc2)c2ccccc2c1=O	Arr AP2 block 63.8 | Arr-AP2 CP1 inactive | GST GSH counter inactive
CCOC(=O)Nc1cccnc1Sc1ccc(Cl)cc1	none
O=c1oc2ccccc2c2c1C(c1ccc(Cl)cc1)Nc1ccc3ccccc3c1-2 (centres undefined)	Arr AP2 block 84.7 | Arr-AP2 CP1 inactive | GST GSH counter inactive
Cc1cc(S(=O)(=O)N2CCCC2)ccc1OCC(=O)Nc1ccccc1	Arr AP2 block 64.5 | Arr-AP2 CP1 inactive | GST GSH counter inactive
CCC(CC)C(=O)Nc1cccc(C(=O)Nc2ccc(S(N)(=O)=O)cc2)c1	none
COc1cc(/C=N/NC(=O)c2ccncc2)cc2c1OCO2	none
Cc1ccc(SCc2c(C(=O)N/N=C/c3cccs3)nnn2-c2nonc2N)cc1	none (no result: Arr AP2 block, GRIN3A LBD mod)
COc1ccccc1CN1CC(C(=O)NCc2ccc(C)c(F)c2)CCC1=O (centres undefined)	none | Arr-AP2 CP1 inactive | GST GSH counter inactive
Nc1ccc(S(=O)(=O)Nc2nc(-c3ccccc3)cc(-c3ccccc3O)n2)cc1	none (no result: Arr AP2 block, GRIN3A LBD mod)
COc1cc(Cl)ccc1OC1(C)CCN(Cc2cccn2-c2nccs2)C1 (centres undefined)	none (no result: Arr AP2 block, GRIN3A LBD mod)
NC1=NCC(O)=C1c1nc2ccccc2[nH]1	Arr AP2 block 66 | Arr-AP2 CP1 inactive | GST GSH counter inactive
Cc1ccc(C(=O)Nc2ccccc2C(=O)N2CC(C)OC(C)C2)cc1 (centres undefined)	none (no result: Arr AP2 block, GRIN3A LBD mod)
COC(=O)c1ccc(CN2CCC(Oc3cccc(C(=O)N4CCOCC4)c3)CC2)cc1	Arr AP2 block 70.1 | Arr-AP2 CP1 inactive | GST GSH counter inactive
CC(=O)Nc1ccc(S(=O)(=O)N2CCOCC2)cc1	none
CC(CCC(=O)O)C1CCC2C3CCC4C[C@H](O)CCC4(C)C3CC(=O)C12C (some centres undefined)	none
Nc1ccc(O)c(-c2nc3ccccc3s2)c1	none
CN1OC[C@@H]2CN(C(=S)NCCc3ccccc3)[C@H](c3ccc(N4CCCCC4)cc3)C[C@@H]21	none (no result: Arr AP2 block, GRIN3A LBD mod)
O=C(NN=Cc1ccc(O)cc1)C(=O)NN=Cc1ccc(O)cc1	none
CCn1ccnc1CNC(=O)C1CCC(=O)N(Cc2ccccc2F)C1 (centres undefined)	Arr AP2 block 54.2 | Arr-AP2 CP1 inactive | GST GSH counter inactive
Cc1cc(NN)nc2ccc(Cl)cc12	GRIN3A LBD mod 12
COc1ccc(S(=O)(=O)N2CCCCCC2)cc1C(=O)NCCc1ccccc1	Arr AP2 block 61.4 | Arr-AP2 CP1 inactive | GST GSH counter inactive
CC1C(=O)N(Cc2cn(CC3CCCCC3)nn2)CCS(=O)(=O)N1Cc1ccc(-c2ccccc2)cc1 (centres undefined)	none (no result: Arr AP2 block, GRIN3A LBD mod)
Cc1ccc(-c2nc3c(Cl)cc(C(F)(F)F)cn3c2Cc2ccsc2)cc1	none (no result: Arr AP2 block, H9c2 protect, GRIN3A LBD mod)
N#CNC(=Nc1ccccc1)SCc1ccc(C(=O)O)cc1	none
CCOC(=O)c1cc(-c2ccccc2C)nn1CC1CC(c2ccc(OC)cc2)=NO1 (centres undefined)	none
COc1ccc(-c2nn(-c3ccccc3)cc2C(=O)N(C)C)cc1	Arr AP2 block 59.8 | Arr-AP2 CP1 inactive | GST GSH counter inactive
Cc1cc(C)c(S(=O)(=O)N2CCN(c3ccc([N+](=O)[O-])c(-n4nc(C)cc4C)c3)CC2)c(C)c1	none
COc1cc(C(=O)O)nc2ccccc12	Arr AP2 block 56.4 | Arr-AP2 CP1 inactive | GST GSH counter inactive
CCCCN(C(=O)CSc1nnc(-c2ccc(Cl)cc2)o1)c1c(N)n(CC(C)C)c(=O)[nH]c1=O	none
CC1CC(C)CN(c2oc(-c3ccccc3Cl)nc2C#N)C1 (centres undefined)	Arr AP2 block 118.0 | Arr-AP2 CP1 inactive | GST GSH counter inactive
CCOc1cc(/C=C2\NC(=S)N(c3c(C)n(C)n(-c4ccccc4)c3=O)C2=O)ccc1O	none
COCC(C)n1c(SCC(=O)N2CC(=O)Nc3ccccc32)nc2ccccc2c1=O (centres undefined)	none
COC(=O)c1ccc(C2c3c(oc4ccccc4c3=O)C(=O)N2CCCN2CCOCC2)cc1 (centres undefined)	none
COCCNC(=O)c1cc2c(s1)-c1ccc(Cl)cc1SC2	none
O=C(OCC12CC3CC(CC(C3)C1)C2)c1ccc(NCc2cc(O)ccc2O)cc1	GRIN3A LBD mod 11.8
O=C(N/N=C/c1ccc(Cl)cc1Cl)c1ccc2nc[nH]c2c1	none
COc1ccc(CC2(CO)CCN(Cc3ccc(NC(C)=O)cc3)CC2)cc1	Arr AP2 block 56.1 | Arr-AP2 CP1 inactive | GST GSH counter inactive
O=C(Cc1ccccc1)NNC(=O)Nc1cccc(Cl)c1	none
COc1ccccc1CCNC(=O)C1CCC(=O)N(Cc2ccccc2OC)C1 (centres undefined)	Arr AP2 block 66.3 | Arr-AP2 CP1 inactive | GST GSH counter inactive
CCOc1ccc(N(C)S(=O)(=O)c2ccc(-c3ccc(=O)[nH]n3)s2)cc1	none
CCCc1cc(=O)[nH]c(SCC(=O)c2c[nH]c3ccccc23)n1	Arr AP2 block 54 | Arr-AP2 CP1 inactive | GST GSH counter inactive
COc1ccccc1/C=C/C=N/n1c(C2CCCCC2)n[nH]c1=S	GRIN3A LBD mod 13
O=C(Cc1ccccc1C(=O)O)Nc1cccc2ccccc12	Arr AP2 block 59.6 | Arr-AP2 CP1 inactive | GST GSH counter inactive
Cc1ccc(-c2nc3ncccc3o2)cc1NC(=O)c1cccs1	none
COC(=O)Cc1c(C)c2ccc(O)c(CN3CCCC(C)C3)c2oc1=O (centres undefined)	Arr AP2 block 104.9 | Arr-AP2 CP1 inactive | GST GSH counter inactive
